pEC50, pIC50, pKi: −log10 of the molar value.
How the values were obtained:
[1] = target: Mu-type opioid receptor (Homo sapiens) (UniProt P35372); assay: Displacement of [3H]-DAMGO from human MOR stably expressed in HEK cell membranes at 10 uM after 90 mins by microbeta scintillation counting method relative to control
Procedure, shortened: (§1)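 Primary screen at 10 μM compound, expressed as % receptor inhibition, from at least three experiments.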

[2] = target: Delta-type opioid receptor (Homo sapiens) (UniProt P41143); assay: Displacement of [3H]-DADLE from human DOR stably expressed in HEK cell membranes at 10 uM after 90 mins by microbeta scintillation counting method relative to control; procedure, shortened: as §1
D(3) dopamine receptor [3] = target: T1, D(3) dopamine receptor (Homo sapiens, UniProt P35462); assay: Agonist activity at recombinant human D3 receptor expressed in CHOK1 cells assessed as induction of beta arrestin2 recruitment measured after 30 mins by coelenterazine-based beta-galactosidase reporter gene assay; assay type: cell-based
D(3) dopamine receptor [4] = target: T1, D(3) dopamine receptor; assay: Antagonist activity at recombinant human D3 receptor expressed in CHOK1 cells assessed as inhibition of dopamine-induced beta arrestin2 recruitment preincubated for 30 mins followed by dopamine addition and measured after 90 mins by coelenterazine-based beta-galactosidase reporter gene assay; assay type: cell-based
D2 dopamine receptor = D2 dopamine receptor (Homo sapiens, UniProt P14416); assay: Antagonist activity at recombinant human D2 receptor expressed in CHOK1 cells assessed as inhibition of quinpirole-induced beta arrestin2 recruitment preincubated for 30 mins followed by quinpirole addition and measured after 90 mins by coelenterazine-based beta-galactosidase reporter gene assay; assay type: cell-based
D(3) dopamine receptor [5] = target: T1, D(3) dopamine receptor; assay: Displacement of [3H]N-methylspiperone from D3 receptor (unknown origin) measured after 90 mins by microbeta scintillation counting method relative to control
[6] = target: 5-hydroxytryptamine receptor 1A (Homo sapiens, UniProt P08908); assay: Displacement of [3H]-Way100635 from recombinant human 5HT1A receptor transiently expressed in CHO cell membranes measured after 90 mins by microbeta scintillation counting method
[7] = target: 5-hydroxytryptamine receptor 1D (Homo sapiens) (UniProt P28221); assay: Displacement of [3H]-5-CT from recombinant human 5HT1D receptor transiently expressed in HEKT cell membranes at 10 uM measured after 90 mins by microbeta scintillation counting method relative to control; procedure, shortened: as §1
[8] = target: 5-hydroxytryptamine receptor 1E (Homo sapiens) (UniProt P28566); assay: Displacement of [3H]-5-HT from recombinant human 5HT1E receptor stably expressed in HEK cell membranes at 10 uM measured after 90 mins by microbeta scintillation counting method relative to control; procedure, shortened: as §1
[9] = target: 5-hydroxytryptamine receptor 2B (Homo sapiens, UniProt P41595); assay: Displacement of [3H]-LSD from recombinant human 5HT2B receptor stably expressed in HEK cell membranes measured after 90 mins by microbeta scintillation counting method
[10] = target: 5-hydroxytryptamine receptor 3A (Homo sapiens) (UniProt P46098); assay: Displacement of [3H]-GR65630 from recombinant human 5HT3 receptor transiently expressed in HEKT cell membranes at 10 uM measured after 90 mins by microbeta scintillation counting method relative to control; procedure, shortened: as §1
[11] = target: 5-hydroxytryptamine receptor 5A (Homo sapiens) (UniProt P47898); assay: Displacement of [3H]-LSD from recombinant human 5HT5A receptor stably expressed in Flp-In-CHO cell membranes at 10 uM measured after 90 mins by microbeta scintillation counting method relative to control; procedure, shortened: as §1
Histamine H1 receptor = Histamine H1 receptor (Homo sapiens, UniProt P35367); assay: Displacement of [3H]-pyrilamine from recombinant human H1 receptor stably expressed in HEK cell membranes measured after 90 mins by microbeta scintillation counting method
Histamine H2 receptor = Histamine H2 receptor (Homo sapiens, UniProt P25021); assay: Displacement of [125I]-Iodo-aminopotentidine from human histamine H2 receptor expressed in stable HEK cells after 90 mins by microbeta scintillation counting method; assay type: cell-based
[12] = target: Histamine H4 receptor (Homo sapiens) (UniProt Q9H3N8); assay: Displacement of [3H]-histamine from human histamine H4 receptor stably expressed in HEKT cell membranes at 10 uM after 90 mins by microbeta scintillation counting method relative to control; procedure, shortened: as §1
[13] = target: Kappa-type opioid receptor (Homo sapiens) (UniProt P41145); assay: Displacement of [3H]-U69593 from KOR (unknown origin) at 10 uM after 90 mins by microbeta scintillation counting method relative to control; procedure, shortened: as §1
[14] = target: Muscarinic acetylcholine receptor M5 (Homo sapiens) (UniProt P08912); assay: Displacement of [3H]-QNB/[3H]-NMS from human muscarinic M5 receptor expressed in stable CHO cells at 10 uM after 90 mins by microbeta scintillation counting method relative to control; assay type: cell-based; procedure, shortened: as §1
[15] = target: Alpha-1B adrenergic receptor (Homo sapiens, UniProt P35368); assay: Displacement of [3H]-prazosin from recombinant human alpha1B adrenergic receptor transiently expressed in HEKT cells measured after 90 mins by microbeta scintillation counting method; assay type: cell-based
[16] = target: Alpha-2C adrenergic receptor (Homo sapiens, UniProt P18825); assay: Displacement of [3H]-rauwolscine from recombinant human alpha2C adrenergic receptor stably expressed in MDCK cells measured after 90 mins by microbeta scintillation counting method; assay type: cell-based
[17] = target: Nicotinic acetylcholine receptor alpha2/beta4 (Homo sapiens) (UniProt P02708+P30926); assay: Displacement of [3H]-epibatidine from recombinant human alpha2beta4 nACHR stably expressed in HEK cells at 10 uM measured after 90 mins by microbeta scintillation counting method relative to control; assay type: cell-based; procedure, shortened: as §1
[18] = target: Neuronal acetylcholine receptor; alpha3/beta2 (Homo sapiens) (UniProt P17787+P32297); assay: Displacement of [3H]-epibatidine from recombinant human alpha3beta2 nACHR stably expressed in HEK cells at 10 uM measured after 90 mins by microbeta scintillation counting method relative to control; assay type: cell-based; procedure, shortened: as §1
[19] = target: Neuronal acetylcholine receptor; alpha4/beta4 (Homo sapiens) (UniProt P30926+P43681); assay: Displacement of [3H]-epibatidine from recombinant human alpha4beta4 nACHR stably expressed in HEK cells at 10 uM measured after 90 mins by microbeta scintillation counting method relative to control; assay type: cell-based; procedure, shortened: as §1
[20] = target: Beta-1 adrenergic receptor (Homo sapiens) (UniProt P08588); assay: Displacement of [125I]-pindolol from recombinant human beta1 adrenergic stably expressed in CHO Flp-In cells at 10 uM measured after 90 mins by microbeta scintillation counting method relative to control; assay type: cell-based; procedure, shortened: as §1
[21] = target: Beta-2 adrenergic receptor (Homo sapiens) (UniProt P07550); assay: Displacement of [3H]-CGP12177 from recombinant human beta2 adrenergic stably expressed in HEK Flp-In cells at 10 uM measured after 90 mins by microbeta scintillation counting method relative to control; assay type: cell-based; procedure, shortened: as §1
[22] = target: Beta-3 adrenergic receptor (Homo sapiens) (UniProt P13945); assay: Displacement of [3H]-CGP12177 from recombinant human beta3 adrenergic stably expressed in HEK Flp-In cells at 10 uM measured after 90 mins by microbeta scintillation counting method relative to control; assay type: cell-based; procedure, shortened: as §1
[23] = target: GABA-A receptor; anion channel (Rattus norvegicus) (UniProt O09028+P15431+P18506+P18508+P19969+P20236+P23574+P23576+P28471+P28473+P30191+P62813+P63079+P63138+Q91ZM7+Q9ES14); assay: Displacement of [3H]-muscimol from rat brain GABAA receptor at 10 uM measured after 90 mins by microbeta scintillation counting method relative to control; procedure, shortened: as §1

T1 sequence (P35462 whole entry): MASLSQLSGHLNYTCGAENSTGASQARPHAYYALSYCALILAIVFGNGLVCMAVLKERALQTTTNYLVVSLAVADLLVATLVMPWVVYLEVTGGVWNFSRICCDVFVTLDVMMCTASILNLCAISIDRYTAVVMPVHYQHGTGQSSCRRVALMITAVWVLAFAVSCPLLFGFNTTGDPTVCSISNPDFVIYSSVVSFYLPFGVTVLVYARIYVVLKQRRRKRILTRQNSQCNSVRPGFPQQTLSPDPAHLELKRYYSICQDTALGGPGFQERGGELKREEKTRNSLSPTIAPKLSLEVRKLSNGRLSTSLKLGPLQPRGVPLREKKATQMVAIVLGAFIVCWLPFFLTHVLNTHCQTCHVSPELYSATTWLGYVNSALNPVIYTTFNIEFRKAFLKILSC
Chain of 5-hydroxytryptamine receptor 1E (Homo sapiens) (P28566 whole entry): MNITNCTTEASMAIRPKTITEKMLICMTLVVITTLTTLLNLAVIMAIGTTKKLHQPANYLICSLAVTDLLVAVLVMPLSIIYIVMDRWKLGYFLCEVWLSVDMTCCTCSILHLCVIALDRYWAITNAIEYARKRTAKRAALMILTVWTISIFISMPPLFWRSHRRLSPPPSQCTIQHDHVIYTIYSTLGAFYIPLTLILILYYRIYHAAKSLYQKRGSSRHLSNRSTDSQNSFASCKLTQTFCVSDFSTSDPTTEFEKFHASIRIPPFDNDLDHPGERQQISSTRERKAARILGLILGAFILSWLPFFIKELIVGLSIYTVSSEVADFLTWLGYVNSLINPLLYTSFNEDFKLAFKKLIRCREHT
Chain of Beta-3 adrenergic receptor (Homo sapiens) (P13945 whole entry, looked up): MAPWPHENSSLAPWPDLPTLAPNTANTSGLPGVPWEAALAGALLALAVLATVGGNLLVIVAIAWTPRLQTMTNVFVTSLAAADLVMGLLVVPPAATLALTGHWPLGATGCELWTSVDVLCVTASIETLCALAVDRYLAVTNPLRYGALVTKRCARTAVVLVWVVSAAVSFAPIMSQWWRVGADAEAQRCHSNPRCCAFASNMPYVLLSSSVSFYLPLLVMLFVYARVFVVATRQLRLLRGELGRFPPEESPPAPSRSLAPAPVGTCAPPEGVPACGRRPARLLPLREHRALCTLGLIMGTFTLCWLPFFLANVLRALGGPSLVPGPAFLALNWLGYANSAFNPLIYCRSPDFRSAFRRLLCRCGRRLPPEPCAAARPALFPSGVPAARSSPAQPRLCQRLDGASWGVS
Chain of 5-hydroxytryptamine receptor 3A (Homo sapiens) (P46098 whole entry): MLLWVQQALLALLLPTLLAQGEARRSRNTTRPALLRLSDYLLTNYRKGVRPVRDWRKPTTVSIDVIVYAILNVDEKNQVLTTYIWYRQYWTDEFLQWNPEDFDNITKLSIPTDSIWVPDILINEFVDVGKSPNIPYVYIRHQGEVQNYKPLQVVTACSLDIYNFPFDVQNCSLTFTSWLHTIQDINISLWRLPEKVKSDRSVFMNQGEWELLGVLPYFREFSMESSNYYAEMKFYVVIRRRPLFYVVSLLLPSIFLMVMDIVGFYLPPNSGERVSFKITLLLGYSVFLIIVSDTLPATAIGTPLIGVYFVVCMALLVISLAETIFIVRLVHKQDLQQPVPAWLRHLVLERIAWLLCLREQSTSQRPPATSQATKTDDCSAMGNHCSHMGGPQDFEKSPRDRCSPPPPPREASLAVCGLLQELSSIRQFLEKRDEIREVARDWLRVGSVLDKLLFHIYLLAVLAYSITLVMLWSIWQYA
Chain of Muscarinic acetylcholine receptor M5 (Homo sapiens) (P08912 whole entry): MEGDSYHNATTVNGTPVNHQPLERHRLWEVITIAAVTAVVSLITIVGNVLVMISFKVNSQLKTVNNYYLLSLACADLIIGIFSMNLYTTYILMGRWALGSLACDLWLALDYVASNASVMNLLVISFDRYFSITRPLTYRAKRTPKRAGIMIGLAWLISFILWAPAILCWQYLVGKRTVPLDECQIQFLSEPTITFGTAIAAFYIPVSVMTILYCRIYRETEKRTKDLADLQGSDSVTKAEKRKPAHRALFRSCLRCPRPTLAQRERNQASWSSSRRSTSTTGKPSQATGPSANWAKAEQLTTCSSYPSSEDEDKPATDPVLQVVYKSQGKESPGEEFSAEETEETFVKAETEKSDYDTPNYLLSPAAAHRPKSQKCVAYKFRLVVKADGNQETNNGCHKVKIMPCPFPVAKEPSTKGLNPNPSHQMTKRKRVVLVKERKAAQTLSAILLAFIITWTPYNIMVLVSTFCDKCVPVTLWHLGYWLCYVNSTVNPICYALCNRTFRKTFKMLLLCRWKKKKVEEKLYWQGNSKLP
Chain of 5-hydroxytryptamine receptor 1A (P08908 whole entry): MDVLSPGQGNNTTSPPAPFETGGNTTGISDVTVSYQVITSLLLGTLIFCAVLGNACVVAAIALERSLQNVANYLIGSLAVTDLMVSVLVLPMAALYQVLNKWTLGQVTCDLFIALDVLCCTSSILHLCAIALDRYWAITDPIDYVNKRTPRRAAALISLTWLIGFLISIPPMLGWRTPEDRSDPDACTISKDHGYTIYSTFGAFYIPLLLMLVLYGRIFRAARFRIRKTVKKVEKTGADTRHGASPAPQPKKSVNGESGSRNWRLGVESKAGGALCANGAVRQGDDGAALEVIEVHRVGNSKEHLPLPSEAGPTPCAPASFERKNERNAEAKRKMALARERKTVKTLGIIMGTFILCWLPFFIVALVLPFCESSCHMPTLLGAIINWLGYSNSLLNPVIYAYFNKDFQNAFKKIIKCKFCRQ
Chain of Delta-type opioid receptor (Homo sapiens) (P41143 whole entry): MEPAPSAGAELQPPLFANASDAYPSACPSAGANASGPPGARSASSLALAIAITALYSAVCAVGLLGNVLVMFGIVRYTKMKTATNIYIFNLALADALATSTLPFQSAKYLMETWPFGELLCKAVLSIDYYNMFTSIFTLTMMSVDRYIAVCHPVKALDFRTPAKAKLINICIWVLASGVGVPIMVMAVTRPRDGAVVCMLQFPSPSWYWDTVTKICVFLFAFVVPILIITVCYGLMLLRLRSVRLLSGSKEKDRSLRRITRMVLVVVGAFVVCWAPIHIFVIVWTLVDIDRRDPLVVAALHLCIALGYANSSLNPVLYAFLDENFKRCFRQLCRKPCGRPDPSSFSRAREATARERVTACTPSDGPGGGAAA
Chain of Alpha-2C adrenergic receptor (P18825 whole entry): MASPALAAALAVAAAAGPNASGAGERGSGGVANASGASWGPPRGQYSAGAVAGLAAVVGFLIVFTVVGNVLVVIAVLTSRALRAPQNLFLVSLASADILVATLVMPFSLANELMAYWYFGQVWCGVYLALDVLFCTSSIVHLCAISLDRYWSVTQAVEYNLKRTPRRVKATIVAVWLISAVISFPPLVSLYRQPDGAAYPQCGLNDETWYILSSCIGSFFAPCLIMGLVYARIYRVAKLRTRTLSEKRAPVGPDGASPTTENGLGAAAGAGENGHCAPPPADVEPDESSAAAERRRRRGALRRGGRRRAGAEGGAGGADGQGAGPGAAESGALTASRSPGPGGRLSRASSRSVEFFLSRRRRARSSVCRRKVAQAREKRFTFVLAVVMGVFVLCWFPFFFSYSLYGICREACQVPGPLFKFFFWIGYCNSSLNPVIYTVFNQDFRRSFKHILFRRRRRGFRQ
Chain of D2 dopamine receptor (P14416 whole entry): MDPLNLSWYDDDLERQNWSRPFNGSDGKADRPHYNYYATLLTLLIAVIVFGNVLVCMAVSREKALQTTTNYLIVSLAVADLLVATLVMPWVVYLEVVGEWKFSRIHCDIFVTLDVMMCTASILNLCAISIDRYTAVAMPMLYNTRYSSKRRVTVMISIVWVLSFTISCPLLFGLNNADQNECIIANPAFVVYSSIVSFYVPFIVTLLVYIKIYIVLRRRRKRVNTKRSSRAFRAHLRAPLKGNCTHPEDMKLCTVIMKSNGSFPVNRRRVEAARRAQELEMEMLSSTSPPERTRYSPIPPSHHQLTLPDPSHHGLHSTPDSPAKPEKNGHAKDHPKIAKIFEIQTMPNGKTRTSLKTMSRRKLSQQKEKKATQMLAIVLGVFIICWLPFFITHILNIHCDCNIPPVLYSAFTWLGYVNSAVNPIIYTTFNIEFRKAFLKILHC
Chain of Histamine H2 receptor (P25021 whole entry): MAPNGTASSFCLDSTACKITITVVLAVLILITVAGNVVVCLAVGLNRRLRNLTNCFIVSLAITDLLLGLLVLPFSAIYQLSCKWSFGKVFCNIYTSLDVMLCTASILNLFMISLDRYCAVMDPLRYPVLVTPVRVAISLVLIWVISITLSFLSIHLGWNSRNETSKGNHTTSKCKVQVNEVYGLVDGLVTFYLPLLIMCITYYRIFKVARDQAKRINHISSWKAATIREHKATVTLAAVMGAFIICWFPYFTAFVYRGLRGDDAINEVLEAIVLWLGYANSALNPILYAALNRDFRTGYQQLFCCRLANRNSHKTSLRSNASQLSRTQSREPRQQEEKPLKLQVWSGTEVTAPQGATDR
Chain of Histamine H1 receptor (P35367 whole entry): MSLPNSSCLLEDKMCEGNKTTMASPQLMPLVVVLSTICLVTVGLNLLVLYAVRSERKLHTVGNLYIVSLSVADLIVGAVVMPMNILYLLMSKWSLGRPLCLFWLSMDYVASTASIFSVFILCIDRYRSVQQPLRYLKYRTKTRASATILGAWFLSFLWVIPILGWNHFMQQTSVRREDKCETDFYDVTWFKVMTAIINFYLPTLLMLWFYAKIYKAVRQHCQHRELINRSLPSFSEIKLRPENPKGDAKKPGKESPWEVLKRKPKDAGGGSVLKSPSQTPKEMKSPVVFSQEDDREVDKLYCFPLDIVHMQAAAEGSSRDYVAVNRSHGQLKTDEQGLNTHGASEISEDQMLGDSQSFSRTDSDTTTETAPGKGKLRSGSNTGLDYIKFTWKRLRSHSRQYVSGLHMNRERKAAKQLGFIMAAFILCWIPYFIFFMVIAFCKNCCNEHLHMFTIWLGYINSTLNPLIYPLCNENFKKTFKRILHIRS

Row | SMILES | inhibition [1] | inhibition [2] | pIC50 (D(3) dopamine receptor [4]) | pIC50 (D2 dopamine receptor) | pKi (D(3) dopamine receptor [5]) | pKi [6] | inhibition [7] | inhibition [8] | pKi [9] | inhibition [10] | inhibition [11] | pKi (Histamine H1 receptor) | pKi (Histamine H2 receptor) | inhibition [12] | inhibition [13] | inhibition [14] | pKi [15] | pKi [16] | inhibition [17] | inhibition [18] | other results
1 | COc1ccccc1N1CCN(CCCSc2nnc(-c3ccccc3)n2C)CC1 | < 50% | < 50% | 8.06 | 6.48 | 8.22 | 9.05 | > 50% | < 50% | 7.38 | < 50% | < 50% | 7.40 | 6.06 | < 50% | < 50% | < 50% | 7.03 | 6.36 | < 50% | < 50% | pEC50 (D(3) dopamine receptor [3]; read-out: EC50): 6.78; inhibition [19]: < 50%; inhibition [20]: < 50%; inhibition [21]: 60%; inhibition [22]: < 50%; inhibition [23]: < 50%
2 | COc1ccccc1N1CCC2(CCN(CCCSc3nnc(-c4ccccc4)n3C)CC2)CC1 | < 50% | < 50% | 7.38 | 5.79 | 7.03 | 5.89 | < 50% | < 50% | 5.67 | < 50% | < 50% | 8.10 | 6.22 | < 50% | < 50% | < 50% | 5.66 | 5.81 | < 50% | < 50% | EC50 (D(3) dopamine receptor [3]): Not Active; inhibition [19]: < 50%; inhibition [20]: < 50%; inhibition [21]: < 50%; inhibition [22]: < 50%; inhibition [23]: < 50%
